Only some compounds are listed: those with a hit (about 4.1% of all), similar ones and a draw of the others.
KCNQ1 inh – blocks the human KCNQ1 potassium channel. AID 2642. CHO-K1 KCNQ1, FluxOR thallium flux fluorescence; active compounds read high. 310,000 compounds, 1.3% hits. P51787. B-score at 10 µM;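 active means compounds whose thallium flux B-score, printed positive for inhibition, exceeds three library SD while starting fluorescence stays within three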;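 further: channel opened by potassium depolarization with thallium stimulus after 20 min compound exposure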
KCNK9 inh – inhibitors of human KCNK9 two-pore domain potassium channel; Q9NPC2; HEK293 KCNK9, FluxOR thallium flux fluorescence; active compounds read low; B-score at 10 µM; 310,000 compounds, 1.2% hits; AID 488922;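 active means ratio B-score over 3 SD below the library mean, with starting fluorescence within 5 SD of its mean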;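 further: negative B-score means less thallium flux so channel inhibition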
Target sequence (Q9NPC2 whole entry, looked up, the tested form may be a part): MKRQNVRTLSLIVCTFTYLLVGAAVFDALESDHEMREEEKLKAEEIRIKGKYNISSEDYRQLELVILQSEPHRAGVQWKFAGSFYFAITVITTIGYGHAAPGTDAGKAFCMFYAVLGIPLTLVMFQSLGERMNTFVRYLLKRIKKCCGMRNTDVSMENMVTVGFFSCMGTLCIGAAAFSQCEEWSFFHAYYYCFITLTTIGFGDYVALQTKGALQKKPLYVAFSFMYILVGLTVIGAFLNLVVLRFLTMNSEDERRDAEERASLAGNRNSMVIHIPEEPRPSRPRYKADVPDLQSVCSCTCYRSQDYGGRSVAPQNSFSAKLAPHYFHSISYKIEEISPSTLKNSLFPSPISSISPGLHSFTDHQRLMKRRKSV
KCNQ1 act – potentiates or activates the human KCNQ1 potassium channel; CHO-K1 KCNQ1, thallium flux FluxOR fluorescence; active compounds read high; 310,000 compounds, 0.35% hits; AID 2648; B-score at 10 µM; P51787;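 active means fluorescence ratio B-score, a plate-corrected score, at least three library SD, with initial intensity B-score within 5 SD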
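Medium – assay buffer, equal DMSO in all wells · Material – CHO-K1 cell line with stable KCNQ1 potassium channel expression · Signal – kinetic FluxOR thallium fluorescence, 10-s 1-Hz baseline, 110-s post-stimulus read · Compound – single concentration per compound, DMSO matched to controls · Schedule – 37 °C overnight plating, 90-min dark dye load, 20-min compound pretreatment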
KCNK3 block – human KCNK3 channel inhibition, primary screen | 340,000 compounds, 0.84% hits | B-score at 10 µM | CHO-KCNK3 thallium flux, FluxOR fluorescence; active compounds read low | AID 602410;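 active means B-score under library mean minus 4 SD, starting fluorescence ratio at most library mean plus 5 SD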;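 further: more negative B-score means stronger inhibition of thallium flux through KCNK3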
Target sequence (O14649 whole entry, looked up): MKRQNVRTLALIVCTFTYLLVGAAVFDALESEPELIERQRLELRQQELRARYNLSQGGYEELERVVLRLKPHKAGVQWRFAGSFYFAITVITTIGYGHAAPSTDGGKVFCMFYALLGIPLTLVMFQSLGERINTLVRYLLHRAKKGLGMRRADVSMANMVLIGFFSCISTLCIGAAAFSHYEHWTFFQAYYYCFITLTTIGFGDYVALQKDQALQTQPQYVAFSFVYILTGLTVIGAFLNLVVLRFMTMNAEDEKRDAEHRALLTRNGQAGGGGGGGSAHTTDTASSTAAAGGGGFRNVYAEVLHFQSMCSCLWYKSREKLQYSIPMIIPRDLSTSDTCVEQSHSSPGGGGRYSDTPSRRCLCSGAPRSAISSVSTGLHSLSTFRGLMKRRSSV
hERG protect – hERG (human) protection from proarrhythmic block. 310,000 compounds, 0.51% hits. Q12809. CHO-hERG, FluxOR thallium flux, dofetilide IC70 present. AID 1511. activation (rescue from dofetilide block), less the hit threshold, % at 10 µM;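 active means activation above the mean of controls blocked by dofetilide plus 5 SD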;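 further: thallium influx through hERG after potassium depolarization seen as dye fluorescence rise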
Cl transport mod – modulates chloride dependent transport by human KCC2. Q9H2X9. KCC2 cells, thallium flux FluoZin-2 fluorescence. B-score of Tl+ flux slope (higher = more flux/activation; lower = inhibition) at 10 µM. 190,000 compounds, 2.2% hits. AID 1456;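 active means thallium flux slope and its plate-corrected score both differing from the plate sample mean at a set confidence after two filtering rounds, in either direction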;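 further: slope of fluorescence scaled to starting intensity during 10 to 20 s after thallium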
KCNK9 inh conf – human KCNK9 inhibitor confirmation. 4,900 compounds, 43% hits. AID 492992. HEK293 KCNK9 cells, FluxOR thallium flux fluorescence. shares compounds with KCNK9 inh. inhibition, % at 10 µM;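 active means thallium signal inhibited by more than 5 SD of the compound-free buffer control wells, on both duplicate plates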
Kir21 sel – selectivity of KCNK9 modulators against mouse Kir2.1 | inhibition, % at 10 µM | shares compounds with KCNK9 inh | Kir2.1 cells, FluxOR thallium flux fluorescence | 4,900 compounds, 4% hits;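 active means thallium signal drop more than 5 SD beyond the mean of the no-compound control wells, seen in both duplicate plates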;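 further: signal is fluorescence rise after thallium addition divided by baseline fluorescence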
KCNK9 uninduced – second counter-screen for KCNK9 modulators: effect in non-induced cells | shares compounds with KCNK9 inh | non-induced KCNK9-HEK293, FluxOR thallium flux | inhibition, % at 10 µM | 4,900 compounds, 40% hits | AID 492997;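 active means thallium signal drop beyond 5 SD of the untreated control mean, on both duplicate plates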
Large screens that a line does not name were inactive (follow-up assays come after a bar, where shown).

O=C(NCCCN1CCN(c2ccccc2)CC1)C1CCCN(c2ncnc3c2nc2n3CCCCC2)C1 (stereo not drawn)	none (no result: Cl transport mod)
CCC(=O)Nc1ccc(C(=O)CSc2nnc(-c3ccc(NS(=O)(=O)CC)cc3)o2)cc1OC	none
CCCCCc1ccc(OCCOCCn2c[n+](C)c3ccccc32)c(CCCCC)c1	KCNQ1 inh 7, KCNK9 inh -8.4 | KCNK9 inh conf 53% | Kir21 sel 61% | KCNK9 uninduced inactive
C=C(C)Cn1c(CCNC(=O)CC)nc2ccccc21	none
CCOc1nc(SC(C(C)=O)C(=O)Nc2ccccc2)nc(N(C)C)n1 (stereo not drawn)	none
CC1(C)CC(=O)C2=C(C1)N(c1cccc(O)c1)C1=C(C2)C(=O)CC(C)(C)C1	none
Cc1[nH]c(=O)[nH]c(=O)c1S(=O)(=O)N1CCCc2ccccc21	none (no result: Cl transport mod)
COc1ccc(CNC(=S)N/N=C(\C)c2ccc(OC)cc2)cc1	none
CCCCc1cc(O)c(CCCC)c(O)c1	KCNK9 inh -11.5 | KCNK9 inh conf 64.5% | Kir21 sel inactive | KCNK9 uninduced 35.5%
Cc1cccc(C2Nc3ccccc3C(=O)N2CCc2ccccc2)n1 (stereo not drawn)	none (no result: Cl transport mod)
CCOC(=O)N1CCN(Cc2cc(=O)oc3ccc4ccccc4c23)CC1	none
CN(c1ccccc1)S(=O)(=O)c1ccc(C(=O)N2CCc3ccccc3C2)cc1	none
CCOC(=O)C(=Cc1c[nH]c2ccc(S(=O)(=O)N(C)C)cc12)C(=O)OCC	none
O=C(NC1CCN(Cc2ccccc2)CC1)c1cccc(S(=O)(=O)Nc2cc(C(F)(F)F)ccc2Cl)c1	none
CN(c1ccc(OCc2ccc([N+](=O)[O-])cc2)cc1)S(=O)(=O)c1ccccc1	KCNK9 inh -8.5 (no result: Cl transport mod) | KCNK9 inh conf inactive | Kir21 sel inactive | KCNK9 uninduced 29%
CCOC(=O)Cn1nc(C)c(NC(=O)COc2ccc([N+](=O)[O-])cc2)c1C	none
O=C(NCCc1cccc(Cl)c1)c1ccc(Cl)c([N+](=O)[O-])c1	none | KCNK9 inh conf inactive | Kir21 sel inactive | KCNK9 uninduced inactive
COc1cccc(Nc2nc(-c3cccc(N4C(=O)c5ccccc5C4=O)c3)cs2)c1	none | KCNK9 inh conf inactive | Kir21 sel inactive | KCNK9 uninduced inactive
CCCCCc1ccc(OCCC[n+]2ccccc2)c(CCCCC)c1	none
CCC(C)(C)NC(=O)C(c1cccs1)N(C(=O)c1ccn[nH]1)c1ccccc1 (stereo not drawn)	none (no result: Cl transport mod)
CCn1cc(C(=O)N2CCCC(C(=O)c3ccc4ccccc4c3)C2)cn1 (stereo not drawn)	none (no result: Cl transport mod) | KCNK9 inh conf inactive | Kir21 sel inactive | KCNK9 uninduced inactive
CC(=O)N1N=C(c2ccc(C)cc2)OC1c1ccc(C(C)C)cc1 (stereo not drawn)	none (no result: Cl transport mod) | KCNK9 inh conf inactive | Kir21 sel inactive | KCNK9 uninduced 30.0%
O=C(CC12CC3CC(CC(C3)C1)C2)NCC(=O)OCc1cc(=O)oc2ccc3ccccc3c12	KCNK9 inh -15 | KCNK9 inh conf 62% | Kir21 sel inactive | KCNK9 uninduced inactive
COc1cc2c(cc1OC)C(c1cccs1)N(C(=O)C(C)C)CC2 (stereo not drawn)	none
NC(N)=Nc1nc(CCN2C(=O)c3ccccc3C2=O)cs1	none
Oc1ccc(Cl)cc1Cc1cc(Cl)ccc1O	KCNK9 inh -14 | KCNK9 inh conf 58.5% | Kir21 sel inactive | KCNK9 uninduced 35.0%
CC1CCCCN1C(=O)CSc1nc(C2CC2)nc2c1cnn2-c1ccccc1 (stereo not drawn)	KCNK9 inh -11 (no result: Cl transport mod) | KCNK9 inh conf 56% | Kir21 sel inactive | KCNK9 uninduced inactive
CCOc1ccccc1NC(=O)c1ccc(Cl)c(NC(=O)CC(c2ccccc2)c2ccccc2)c1	KCNK9 inh -9.9 (no result: Cl transport mod) | KCNK9 inh conf 49% | Kir21 sel inactive | KCNK9 uninduced 30%
Cc1ccc(NC(=S)NNC(=O)c2ccc(N3CCOCC3)c([N+](=O)[O-])c2)cc1Cl	KCNQ1 inh 6 | KCNK9 inh conf inactive | Kir21 sel inactive | KCNK9 uninduced inactive
Cc1cc(C)n2c(Nc3ccc4c(c3)OCCO4)c(-c3ccccc3)nc2n1	KCNK9 inh -11 | KCNK9 inh conf 39% | Kir21 sel inactive | KCNK9 uninduced 28%
COc1ccc2nc(C)cc(Nc3ccc(C)cc3)c2c1	none (no result: Cl transport mod)
S=C(NC1CC1)N1CCN(C(=S)NC2CC2)CC1	none (no result: Cl transport mod)
COc1ccc(CNC(=O)/C(C#N)=C2\N=C(NC(=O)c3cccs3)c3ccccc32)cc1	none | KCNK9 inh conf inactive | Kir21 sel inactive | KCNK9 uninduced inactive
CCCNC(=S)Nc1cccc(C(F)(F)F)c1	none
Cc1cc(Cl)ccc1N1C(=O)CC(NNC(=O)c2cccnc2)C1=O (stereo not drawn)	none
CCOC(=O)C1=C(O)C(=O)N(Cc2ccccc2)C1	none (no result: Cl transport mod)
O=[N+]([O-])c1nn(-c2ccc3c(c2)OCCO3)n(O)c1=NCCC1=CCCCC1	none
C=C(C)Cn1c(CCNC(=O)C(C)C)nc2ccccc21	none | KCNK9 inh conf inactive | Kir21 sel inactive | KCNK9 uninduced inactive
CC(C)c1nc(C(=O)N2CCCC(N3CCN(c4cccc(Cl)c4)CC3)C2)cs1 (stereo not drawn)	none (no result: Cl transport mod) | KCNK9 inh conf inactive | Kir21 sel inactive | KCNK9 uninduced inactive
CCOc1ccc(/C=C2\SC(=S)N(CCC(=O)Nc3cccc(C(=O)O)c3)C2=O)cc1	none (no result: Cl transport mod) | KCNK9 inh conf inactive | Kir21 sel inactive | KCNK9 uninduced inactive
C[C@H](CO)N1C[C@H](C)[C@@H](CN(C)S(=O)(=O)c2cccs2)Oc2ccc(NC(=O)c3ccncc3)cc2C1=O	none (no result: KCNQ1 inh, KCNK9 inh, KCNQ1 act, hERG protect, Cl transport mod)
Cc1cc2ccccc2n1CCNC(=O)c1ccccc1	KCNK9 inh -9.6 | KCNK9 inh conf 36% | Kir21 sel inactive | KCNK9 uninduced 25%
